Results taken from ChEMBL document CHEMBL1156088, “Synthesis and biological activity of novel oxazolidinones” (2009).
In brackets after ≈: the same amount, converted by molar mass.

Assays:
Assay type in all cases: functional
Streptococcus pyogenes = assay: Antibacterial activity against Streptococcus pyogenes ATCC 19615 by NCCLS method
In short: (§1)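 In vitro MIC determination by the NCCLS method against a panel of gram-positive bacteria. Two oxazolidinone reference standards were tested alongside.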

Enterococcus faecalis = assay: Antibacterial activity against Enterococcus faecalis ATCC 29212 by NCCLS method; in short: as §1
Staphylococcus aureus [1] = assay: Antibacterial activity against Staphylococcus aureus 15187 by NCCLS method; in short: as §1
Enterococcus faecium = assay: Antibacterial activity against vancomycin-resistant Enterococcus faecium 6A by NCCLS method
In short: (§2)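 In vitro MIC determined by the NCCLS method against a panel of gram-positive bacteria. Ranbezolid and linezolid were run alongside as reference standards.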

Staphylococcus aureus [2] = assay: Antibacterial activity against methicillin-resistant Staphylococcus aureus 33 by NCCLS method; in short: as §2
Staphylococcus aureus [3] = assay: Antibacterial activity against methicillin-resistant Staphylococcus aureus 562 by NCCLS method; in short: as §2
Streptococcus pneumoniae = assay: Antibacterial activity against Streptococcus pneumoniae ATCC 6303 by NCCLS method; in short: as §1
Staphylococcus aureus [4] = assay: Antibacterial activity against Staphylococcus aureus ATCC 25923 by NCCLS method; in short: as §1

Row | Compound | MIC (Streptococcus pyogenes) [mg/L] | MIC (Enterococcus faecalis) [mg/L] | MIC (Staphylococcus aureus [1]) [mg/L] | MIC (Enterococcus faecium) [mg/L] | MIC (Staphylococcus aureus [2]) [mg/L] | MIC (Staphylococcus aureus [3]) [mg/L] | MIC (Streptococcus pneumoniae) [mg/L] | MIC (Staphylococcus aureus [4]) [mg/L]
1 | O=C(CF)NC[C@H]1CN(c2ccc(N3CCN(Cc4ccc([N+](=O)[O-])o4)CC3)c(F)c2)C(=O)O1 | 0.5 (≈ 1.04 µM) | 4 (≈ 8.34 µM) | 2 (≈ 4.17 µM) | 4 (≈ 8.34 µM) | 4 (≈ 8.34 µM) | 2 (≈ 4.17 µM) | 1 (≈ 2.09 µM) | 4 (≈ 8.34 µM)
2 | O=C(NC[C@H]1CN(c2ccc(N3CCN(Cc4ccc([N+](=O)[O-])o4)CC3)c(F)c2)C(=O)O1)C(F)F | 0.5 (≈ 1.01 µM) | 2 (≈ 4.02 µM) | 1 (≈ 2.01 µM) | 2 (≈ 4.02 µM) | 2 (≈ 4.02 µM) | 2 (≈ 4.02 µM) | 0.5 (≈ 1.01 µM) | 2 (≈ 4.02 µM)
3 | CN(C)C(=S)NC[C@H]1CN(c2ccc(N3CCN(Cc4ccc([N+](=O)[O-])o4)CC3)c(F)c2)C(=O)O1 | > 16 | > 16 | > 16 | > 16 | > 16 | > 16 | > 16 | > 16
4 | O=C1O[C@@H](CO)CN1c1ccc(N2CCN(Cc3ccc([N+](=O)[O-])o3)CC2)c(F)c1 | > 16 | > 16 | > 16 | > 16 | > 16 | > 16 | > 16 | > 16
5 | NC(=S)NC[C@H]1CN(c2ccc(N3CCN(Cc4ccc([N+](=O)[O-])o4)CC3)c(F)c2)C(=O)O1 | 0.25 (≈ 0.522 µM) | 0.5 (≈ 1.04 µM) | 1 (≈ 2.09 µM) | 1 (≈ 2.09 µM) | 1 (≈ 2.09 µM) | 1 (≈ 2.09 µM) | < 0.06 | 1 (≈ 2.09 µM)
6 | COC(=O)NC[C@H]1CN(c2ccc(N3CCN(Cc4ccc([N+](=O)[O-])o4)CC3)c(F)c2)C(=O)O1 | 1 (≈ 2.09 µM) | 8 (≈ 16.8 µM) | 8 (≈ 16.8 µM) | 8 (≈ 16.8 µM) | 8 (≈ 16.8 µM) | 2 (≈ 4.19 µM) | 1 (≈ 2.09 µM) | 8 (≈ 16.8 µM)
7 | NC[C@H]1CN(c2ccc(N3CCN(Cc4ccc([N+](=O)[O-])o4)CC3)c(F)c2)C(=O)O1 | > 16 | > 16 | > 16 | > 16 | > 16 | > 16 | > 16 | > 16
8 | CC(=S)NC[C@H]1CN(c2ccc(N3CCN(Cc4ccc([N+](=O)[O-])o4)CC3)c(F)c2)C(=O)O1 | 0.5 (≈ 1.05 µM) | 1 (≈ 2.09 µM) | 1 (≈ 2.09 µM) | 1 (≈ 2.09 µM) | 1 (≈ 2.09 µM) | 1 (≈ 2.09 µM) | 0.25 (≈ 0.524 µM) | 1 (≈ 2.09 µM)
9 | CSC(=S)NC[C@H]1CN(c2ccc(N3CCN(Cc4ccc([N+](=O)[O-])o4)CC3)c(F)c2)C(=O)O1 | > 16 | > 16 | > 16 | > 16 | > 16 | > 16 | > 16 | > 16
10 | O=C(/C=C/c1ccccc1)NC[C@H]1CN(c2ccc(N3CCN(Cc4ccc([N+](=O)[O-])o4)CC3)c(F)c2)C(=O)O1 | > 16 | > 16 | > 16 | > 16 | > 16 | > 16 | > 16 | > 16
11 | CCOC(=O)NC[C@H]1CN(c2ccc(N3CCN(Cc4ccc([N+](=O)[O-])o4)CC3)c(F)c2)C(=O)O1 | > 16 | > 16 | > 16 | > 16 | > 16 | > 16 | > 16 | > 16
12 | COCC(=O)NC[C@H]1CN(c2ccc(N3CCN(Cc4ccc([N+](=O)[O-])o4)CC3)c(F)c2)C(=O)O1 | > 16 | > 16 | > 16 | > 16 | > 16 | > 16 | > 16 | > 16
13 | O=CNC[C@H]1CN(c2ccc(N3CCN(Cc4ccc([N+](=O)[O-])o4)CC3)c(F)c2)C(=O)O1 | 0.5 (≈ 1.12 µM) | 2 (≈ 4.47 µM) | 2 (≈ 4.47 µM) | 4 (≈ 8.94 µM) | 2 (≈ 4.47 µM) | 2 (≈ 4.47 µM) | 1 (≈ 2.24 µM) | 4 (≈ 8.94 µM)
14 | CC(Cl)C(=O)NC[C@H]1CN(c2ccc(N3CCN(Cc4ccc([N+](=O)[O-])o4)CC3)c(F)c2)C(=O)O1 (some centres not stated) | > 16 | > 16 | > 16 | > 16 | > 16 | > 16 | > 16 | > 16
15 | O=C1O[C@@H](CN=C=S)CN1c1ccc(N2CCN(Cc3ccc([N+](=O)[O-])o3)CC2)c(F)c1 | > 16 | > 16 | > 16 | > 16 | > 16 | > 16 | > 16 | > 16
16 | O=C(NC[C@H]1CN(c2ccc(N3CCN(Cc4ccc([N+](=O)[O-])o4)CC3)c(F)c2)C(=O)O1)c1ccc([N+](=O)[O-])s1 | > 16 | > 16 | > 16 | > 16 | > 16 | > 16 | > 16 | > 16
17 | O=C(NC[C@H]1CN(c2ccc(N3CCN(Cc4ccc([N+](=O)[O-])o4)CC3)c(F)c2)C(=O)O1)C(Cl)Cl | > 16 | > 16 | > 16 | > 16 | > 16 | > 16 | > 16 | > 16
18 | O=C(/C=C/c1ccc2c(c1)OCO2)NC[C@H]1CN(c2ccc(N3CCN(Cc4ccc([N+](=O)[O-])o4)CC3)c(F)c2)C(=O)O1 | > 16 | > 16 | > 16 | > 16 | > 16 | > 16 | > 16 | > 16
19 | O=C(CCl)NC[C@H]1CN(c2ccc(N3CCN(Cc4ccc([N+](=O)[O-])o4)CC3)c(F)c2)C(=O)O1 | 0.5 (≈ 1.01 µM) | 2 (≈ 4.03 µM) | 2 (≈ 4.03 µM) | 2 (≈ 4.03 µM) | 2 (≈ 4.03 µM) | 2 (≈ 4.03 µM) | 0.5 (≈ 1.01 µM) | 2 (≈ 4.03 µM)
20 | O=C1O[C@@H](CNc2ccon2)CN1c1ccc(N2CCN(Cc3ccc([N+](=O)[O-])o3)CC2)c(F)c1 | 1 (≈ 2.06 µM) | 2 (≈ 4.11 µM) | 2 (≈ 4.11 µM) | 2 (≈ 4.11 µM) | 2 (≈ 4.11 µM) | 2 (≈ 4.11 µM) | 1 (≈ 2.06 µM) | 2 (≈ 4.11 µM)
21 | COC(=S)NC[C@H]1CN(c2ccc(N3CCN(Cc4ccc([N+](=O)[O-])o4)CC3)c(F)c2)C(=O)O1 | 1 (≈ 2.03 µM) | 1 (≈ 2.03 µM) | 2 (≈ 4.05 µM) | 1 (≈ 2.03 µM) | 2 (≈ 4.05 µM) | 2 (≈ 4.05 µM) | 0.5 (≈ 1.01 µM) | 2 (≈ 4.05 µM)
22 | O=C(NC[C@H]1CN(c2ccc(N3CCN(Cc4ccc([N+](=O)[O-])o4)CC3)c(F)c2)C(=O)O1)c1ccc([N+](=O)[O-])o1 | > 8 | 4 (≈ 7.16 µM) | 2 (≈ 3.58 µM) | > 8 | 2 (≈ 3.58 µM) | 1 (≈ 1.79 µM) | 8 (≈ 14.3 µM) | 8 (≈ 14.3 µM)
23 | O=C(NC[C@H]1CN(c2ccc(N3CCN(Cc4ccc([N+](=O)[O-])o4)CC3)c(F)c2)C(=O)O1)c1ccc(Br)o1 | > 16 | > 16 | > 16 | > 16 | > 16 | > 16 | > 16 | > 16
24 | O=C(/C=C/c1ccc(F)cc1)NC[C@H]1CN(c2ccc(N3CCN(Cc4ccc([N+](=O)[O-])o4)CC3)c(F)c2)C(=O)O1 | > 16 | > 16 | > 16 | > 16 | > 16 | > 16 | > 16 | > 16
25 | O=C(NC[C@H]1CN(c2ccc(N3CCN(Cc4ccc([N+](=O)[O-])o4)CC3)c(F)c2)C(=O)O1)c1cc2ccccc2o1 | > 16 | > 16 | > 16 | > 16 | > 16 | > 16 | > 16 | > 16
26 | O=C1O[C@@H](COc2ccon2)CN1c1ccc(N2CCN(Cc3ccc([N+](=O)[O-])o3)CC2)c(F)c1 | > 16 | > 16 | > 16 | > 16 | > 16 | > 16 | > 16 | > 16
27 | CC(=O)NC[C@H]1CN(c2ccc(N3CCOCC3)c(F)c2)C(=O)O1 [LINEZOLID] | 2 (≈ 5.93 µM) | – | – | 2 (≈ 5.93 µM) | – | – | – | –
28 | CC(=O)NC[C@H]1CN(c2ccc(N3CCN(Cc4ccc([N+](=O)[O-])o4)CC3)c(F)c2)C(=O)O1 [RANBEZOLID] | 0.125 (≈ 0.271 µM) | 2 (≈ 4.33 µM) | – | 2 (≈ 4.33 µM) | 2 (≈ 4.33 µM) | 2 (≈ 4.33 µM) | 0.125 (≈ 0.271 µM) | 1 (≈ 2.17 µM)
